Values after ≈ are worked out from the molar mass of the structure shown. Active and inactive are the calls of the source. The rule behind the calls is not given here.
What was measured:
Staphylococcus aureus [1] = test: Antibacterial activity against Staphylococcus aureus ATCC 25923 after 24 hrs by broth macrodilution method; assay type: functional; details: ATCC 25923, 24 h
Procedure, shortened: (§1)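 Bacteria pre-grown 24 h on nutritive agar (tryptone soy agar for E. faecalis, L. inocua) at 37 °C (30 °C for E. faecalis, L. inocua, B. cereus). MIC and MBC determined by macro-dilution broth method; MBC = lowest concentration killing 99.99% of inoculum. Compounds in DMSO, max 2.13% solvent in cultures. Triplicate.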

Escherichia coli [2] = test: Antibacterial activity against Escherichia coli ATCC 25922 after 24 hrs by broth macrodilution method; assay type: functional; details: ATCC 25922, 24 h; procedure, shortened: as §1
Enterococcus faecalis [3] = test: Antibacterial activity against Enterococcus faecalis CIP 103214 after 24 hrs by broth macrodilution method; assay type: functional; details: CIP 103214, 24 h; procedure, shortened: as §1
Candida albicans [4] = test: Antifungal activity against Candida albicans ATCC 10231 at 50 ug after 24 hrs by agar diffusion method; assay type: functional; details: ATCC 10231, 24 h, read-out: IZ
Procedure, shortened: (§2)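 Yeasts grown on yeast extract peptone dextrose medium at 30 °C for 24 h, then agar well diffusion with 50 µg compound in 80% DMSO; 80% DMSO alone as control. Averaged inhibition zone diameter from triplicate, scored 6-9, 9-12 or >12 mm.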

Candida albicans [5] = test: Antifungal activity against Candida albicans ATCC 10231 after 24 hrs by broth macrodilution method; assay type: functional; details: ATCC 10231, 24 h
Procedure, shortened: (§3)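 Yeasts pre-grown on yeast extract peptone dextrose medium, 30 °C, 24 h. MIC and MFC by macro-dilution broth method; compounds in DMSO, max 2.13% solvent in cultures. Amphotericin B and fluconazole as references. MFC/MIC ratio computed; ≥4 taken as fungistatic. Triplicate.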

Listeria innocua [6] = test: Antibacterial activity against Listeria innocua at 50 ug after 24 hrs by agar diffusion method; assay type: functional; details: read-out: IZ
Procedure, shortened: (§4)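 Bacteria pre-grown 24 h on nutritive agar (tryptone soy agar for E. faecalis, L. inocua) at 37 °C (30 °C for E. faecalis, L. inocua, B. cereus). Agar well diffusion with 50 µg compound in 80% DMSO; 80% DMSO alone as control. Inhibition zone diameter averaged from triplicate, scored 6-9, 9-12, >12 mm.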

Nakaseomyces glabratus [7] = test: Antifungal activity against Candida glabrata DSM6425 at 50 ug after 24 hrs by agar diffusion method; assay type: functional; details: DSM6425, 24 h, read-out: IZ; procedure, shortened: as §2
Bacillus cereus [8] = test: Antibacterial activity against Bacillus cereus at 50 ug after 24 hrs by agar diffusion method; assay type: functional; details: read-out: IZ; procedure, shortened: as §4
Enterococcus faecalis [9] = test: Antibacterial activity against Enterococcus faecalis CIP 103214 at 50 ug after 24 hrs by agar diffusion method; assay type: functional; details: CIP 103214, 24 h, read-out: IZ; procedure, shortened: as §4
Nakaseomyces glabratus [10] = test: Antifungal activity against Candida glabrata DSM6425 after 24 hrs by broth macrodilution method; assay type: functional; details: DSM6425, 24 h; procedure, shortened: as §3
Bacillus cereus [11] = test: Antibacterial activity against Bacillus cereus after 24 hrs by broth macrodilution method; assay type: functional; procedure, shortened: as §1
Candida tropicalis [12] = test: Ratio of MFC to MIC against Candida tropicalis DSM 1346; assay type: functional; procedure, shortened: as §3
Pichia kudriavzevii = test: Antifungal activity against Issatchenkia orientalis DSM6128 at 50 ug after 24 hrs by agar diffusion method; assay type: functional, organism-based; procedure, shortened: as §2
Staphylococcus aureus [13] = test: Antibacterial activity against Staphylococcus aureus ATCC 25923 at 50 ug after 24 hrs by agar diffusion method; assay type: functional; procedure, shortened: as §4
MCF7 = test: Antiproliferative activity against human MCF7 cells after 72 hrs by MTT assay; assay type: functional; details: MCF7, 72 h
Procedure, shortened: (§5)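 5000 cells per well added to pre-equilibrated medium at 37 °C; compounds from 10^-3 M DMSO stocks, final 10^-5 M. After 72 h, MTT (5 g/L) for 4 h, formazan dissolved in DMSO, OD 550 nm. % growth inhibition vs 1% DMSO medium (0%) and 10% SDS lysis (100%); mean ± SEM, 24 measures, three independent experiments.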

Klebsiella pneumoniae = test: Antibacterial activity against Klebsiella pneumoniae CIP 53153 at 50 ug after 24 hrs by agar diffusion method; assay type: functional, organism-based; procedure, shortened: as §4
MDA-MB-231 [14] = test: Antiproliferative activity against human MDA-MB-231 cells after 72 hrs by MTT assay; assay type: functional; details: MDA-MB-231, 72 h; procedure, shortened: as §5
Escherichia coli [15] = test: Antibacterial activity against Escherichia coli ATCC 25922 at 50 ug after 24 hrs by agar diffusion method; assay type: functional; details: ATCC 25922, 24 h, read-out: IZ; procedure, shortened: as §4
Candida tropicalis [16] = test: Antifungal activity against Candida tropicalis DSM 1346 after 24 hrs by broth macrodilution method; assay type: functional; details: DSM 1346, 24 h; procedure, shortened: as §3
Pseudomonas aeruginosa = test: Antibacterial activity against Pseudomonas aeruginosa ATCC 27853 at 50 ug after 24 hrs by agar diffusion method; assay type: functional, organism-based; procedure, shortened: as §4
Listeria innocua [17] = test: Antibacterial activity against Listeria innocua after 24 hrs by broth macrodilution method; assay type: functional; procedure, shortened: as §1
Candida tropicalis [18] = test: Antifungal activity against Candida tropicalis DSM 1346 at 50 ug after 24 hrs by agar diffusion method; assay type: functional; details: DSM 1346, 24 h, read-out: IZ; procedure, shortened: as §2
MDA-MB-231 [19] = test: Antiproliferative activity against human MDA-MB-231 cells at 10 uM after 72 hrs by MTT assay; assay type: functional; details: MDA-MB-231, 72 h; procedure, shortened: as §5
Nakaseomyces glabratus [20] = test: Ratio of MFC to MIC against Candida glabrata DSM6425; assay type: functional; procedure, shortened: as §3
Candida albicans [21] = test: Ratio of MFC to MIC against Candida albicans ATCC 10231; assay type: functional
Procedure, shortened: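 C. albicans ATCC10231 was pre-grown on yeast extract peptone dextrose agar for 24 h at 30 °C. MIC and MFC were determined by broth macro-dilution, with compounds dissolved in DMSO at no more than 2.13% solvent in the liquid culture. Each endpoint was measured in triplicate, and the MFC was divided by the MIC to give the ratio.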

Structure (SMILES)	MBC (Staphylococcus aureus [1]) [µg/mL]	MIC (Staphylococcus aureus [1]) [µg/mL]	MBC (Escherichia coli [2]) [µg/mL]	MIC (Escherichia coli [2]) [µg/mL]	MBC (Enterococcus faecalis [3]) [µg/mL]	MIC (Enterococcus faecalis [3]) [µg/mL]	zone of inhibition at 50 µg/disc (Candida albicans [4]) [mm]	MFC (Candida albicans [5]) [µg/mL]	MIC (Candida albicans [5]) [µg/mL]	zone of inhibition at 50 µg/disc (Listeria innocua [6]) [mm]	zone of inhibition at 50 µg/disc (Nakaseomyces glabratus [7]) [mm]	zone of inhibition at 50 µg/disc (Bacillus cereus [8]) [mm]	zone of inhibition at 50 µg/disc (Enterococcus faecalis [9]) [mm]	MFC (Nakaseomyces glabratus [10]) [µg/mL]	MIC (Nakaseomyces glabratus [10]) [µg/mL]	MBC (Bacillus cereus [11]) [µg/mL]	Ratio (Candida tropicalis [12])	MFC (Candida tropicalis [16]) [µg/mL]	MIC (Candida tropicalis [16]) [µg/mL]	Ratio (Nakaseomyces glabratus [20])	also measured
S=c1ssnc1-c1ccccn1	> 48	48 (≈ 226 µM)	> 48	> 48	> 48	48 (≈ 226 µM)	> 12	> 48	32 (≈ 151 µM)	9	9	9	> 12	48 (≈ 226 µM)	8 (≈ 37.7 µM)	> 48	1.5	48 (≈ 226 µM)	32 (≈ 151 µM)	6	MIC (Bacillus cereus [11]): > 48 µg/mL; Activity (Pichia kudriavzevii): inactive; zone of inhibition at 50 µg/disc (Staphylococcus aureus [13]; Staphylococcus aureus, ATCC 25923, 24 h, read-out: IZ): 12 mm; GI50 (MCF7): > 10 µM; Activity (Klebsiella pneumoniae): inactive; GI50 (MDA-MB-231 [14]): > 10 µM; zone of inhibition at 50 µg/disc (Escherichia coli [15]): 6 mm; Activity (Pseudomonas aeruginosa): inactive; MBC (Listeria innocua [17]): > 48 µg/mL; MIC (Listeria innocua [17]): 16 µg/mL (≈ 75.4 µM); zone of inhibition at 50 µg/disc (Candida tropicalis [18]): 9 mm; inhibition at 10 µM (MDA-MB-231 [19]): 0%
OC(Cn1cncn1)(Cn1cncn1)c1ccc(F)cc1F [FLUCONAZOLE]								> 128	2 (≈ 6.53 µM)					> 128	4 (≈ 13.1 µM)		>32	> 128	4 (≈ 13.1 µM)	>32	Ratio (Candida albicans [21]): >64
C[C@@H]1[C@H](O)[C@@H](C)/C=C/C=C/C=C/C=C/C=C/C=C/C=C/[C@H](O[C@@H]2O[C@H](C)[C@@H](O)[C@H](N)[C@@H]2O)C[C@@H]2O[C@](O)(C[C@@H](O)C[C@@H](O)[C@H](O)CC[C@@H](O)C[C@@H](O)CC(=O)O[C@H]1C)C[C@H](O)[C@H]2C(=O)O [AMPHOTERICIN B]								0.5 (≈ 0.541 µM)	0.25 (≈ 0.271 µM)					2 (≈ 2.16 µM)	2 (≈ 2.16 µM)		2	2 (≈ 2.16 µM)	1 (≈ 1.08 µM)	2	Ratio (Candida albicans [21]): 2
CCOC(=O)c1nssc1=S	> 48	48 (≈ 232 µM)	> 48	> 48	> 48	> 48	> 12	> 48	48 (≈ 232 µM)	6	6	9	9	48 (≈ 232 µM)	32 (≈ 154 µM)	> 48		> 48	48 (≈ 232 µM)	1.5	MIC (Bacillus cereus [11]): > 48 µg/mL; Activity (Pichia kudriavzevii): inactive; Activity (Staphylococcus aureus [13]): 12 mm; GI50 (MCF7): > 10 µM; Activity (Klebsiella pneumoniae): inactive; GI50 (MDA-MB-231 [14]): > 10 µM; zone of inhibition at 50 µg/disc (Escherichia coli [15]): 9 mm; Activity (Pseudomonas aeruginosa): inactive; MBC (Listeria innocua [17]): > 48 µg/mL; MIC (Listeria innocua [17]): 32 µg/mL (≈ 154 µM); zone of inhibition at 50 µg/disc (Candida tropicalis [18]): 6 mm; inhibition at 10 µM (MDA-MB-231 [19]): 0%
